Measured values as given in PubChem BioAssay.
Activity calls are given as the source filed them.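 How the source made its calls, unless noted: active means visual image review flags a hit and inhibition of aggregation exceeds 20%; inconclusive means visual hit but inhibition at or below 20%; inactive means no hit on visual image review.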

Experiments:
[1] = inhibitors of TNFa-induced NFkB p65 translocation, primary screen, imaging, HUVEC, MLSMR starter and 10KST1 sets (AID 438;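 active means inhibition above 20% together with a positive visual image hit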;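 further: compound added about 3h40 before a 20 min TNFalpha stimulation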;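 on inhibition: signal is the nuclear over cytoplasmic p65 intensity ratio per well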); conditions: HUVEC TNFa-induced p65 nuclear translocation; cell count: measured here: nuclei count (cytotoxicity indicator), at 2.08 µM; inhibition: at 2 µM, stronger effect = higher value, 0% TNFa-plus-vehicle, 100% no-TNFa wells
[2] = inhibitors of mutant huntingtin aggregation, primary screen, imaging, exon1htt(103Q)mCFP cells, high-content imaging (AID 483); conditions: exon1htt(103Q)mCFP cell line, aggregate imaging, at 2 µM; inhibition of aggregation: stronger effect = higher value; nuclei count: measured here: cell count, toxicity;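 further: compound exposure lasted 3 days before fixation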;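 on nuclei count: percent of the per-plate median nuclei count of sample wells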
[3] = inhibitors of E-selectin induction by TNFa, primary screen, imaging, HUVEC, immunofluorescence, MLSMR starter and 10KST1 sets (AID 487;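 active means visually confirmed hit in the image check and inhibition above 20%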;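 on inhibition: signal is fraction of cell area covered by stained E-selectin grains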;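 on nuclei count: 100% = median nuclei count of all wells on the same plate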); conditions: HUVEC TNFalpha-induced E-selectin immunofluorescence imaging, at 2 µM; inhibition: stronger effect = higher value; nuclei count: measured here: cell number, toxicity
[4] = biological target: Voltage-gated potassium channel subunit beta-2 (Rattus norvegicus) (UniProt P62483); test: KvBeta enzyme negative modulators, primary screen, biochemical, NADPH fluorescence (AID 622;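 active means fluorescence slope higher than the sample average by over 3 SD, cut at about -0.22 in these data, passing the limit was not always enough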;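 further: slope of raw intensity against log time taken from 70 to 1610 s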); conditions: recombinant KvBeta, 4-cyanobenzaldehyde reduction, at 10 µM, stronger effect = higher value
[5] = biological target: Voltage-gated potassium channel subunit beta-2 (Rattus norvegicus) (UniProt P62483); test: KvBeta positive modulators, primary screen, biochemical, NADPH fluorescence (AID 623;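 active means NADPH fluorescence slope more negative than the mean of all samples by about 3 SD, 99.7% confidence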;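 further: fluorescence intensity change per second fitted from 20 to 320 s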); conditions: Recombinant KvBeta, NADPH fluorescence decrease slope, 10 min; at 10 µM; stronger effect = lower value
[6] = biological target: Muscarinic acetylcholine receptor M4 (Homo sapiens) (UniProt P08173); test: compounds altering M4/GIRK thallium flux, either direction, primary screen, M4 allosteric agonist project, cell-based, HEK293 M4/GIRK, BTC-AM (AID 625;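 active means fluorescence slope after compound addition differing from the mean of all tested samples at 99.7% confidence, mostly higher but some lower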;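 further: thallium influx through GIRK channels coupled to M4 in HEK293 cells with BTC-AM dye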); conditions: at 10 µM, actives lie on both sides
Summary of the method: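 Material – HEK293 cells with M4 receptor and GIRK channels · Buffer or medium – pH 7.3 thallium assay buffer · Doses – one dose, 10 µM final · Timing – cells overnight at 37 °C, BTC-AM loading 1 h, reads 2 min total · Measured by – kinetic fluorescence with BTC-AM dye · Controls – carbachol and DMSO controls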

[7] = inhibitors of Sendai virus-induced IRF3 signaling, primary screen, TLR/RLR signaling modifier project, cell-based, Sendai virus stimulus, luciferase, 10K MLSCN set (AID 602276;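 active means inhibition at or above 50% at 10 µM; inactive means inhibition below 50%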;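 further: firefly luciferase from ISG56 promoter only with Renilla not read in this screen; 0% = Sendai virus plus DMSO and 100% = medium plus DMSO without virus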); conditions: HEK293 RL24 IRF3 luciferase reporter, at 10 µM, stronger effect = higher value
[8] = inhibitors of poly I:C-induced TLR3 signaling, primary screen, cell-based, poly I:C stimulus, luciferase, 10K MLSCN set (AID 602277;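 active means inhibition of the reporter signal at or above 50%; inactive means inhibition below 50%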); conditions: HEK293-TLR3 RL24 IRF3 luciferase reporter, at 10 µM, stronger effect = higher value

Sequence of Muscarinic acetylcholine receptor M4 (Homo sapiens) (P08173 whole entry, looked up): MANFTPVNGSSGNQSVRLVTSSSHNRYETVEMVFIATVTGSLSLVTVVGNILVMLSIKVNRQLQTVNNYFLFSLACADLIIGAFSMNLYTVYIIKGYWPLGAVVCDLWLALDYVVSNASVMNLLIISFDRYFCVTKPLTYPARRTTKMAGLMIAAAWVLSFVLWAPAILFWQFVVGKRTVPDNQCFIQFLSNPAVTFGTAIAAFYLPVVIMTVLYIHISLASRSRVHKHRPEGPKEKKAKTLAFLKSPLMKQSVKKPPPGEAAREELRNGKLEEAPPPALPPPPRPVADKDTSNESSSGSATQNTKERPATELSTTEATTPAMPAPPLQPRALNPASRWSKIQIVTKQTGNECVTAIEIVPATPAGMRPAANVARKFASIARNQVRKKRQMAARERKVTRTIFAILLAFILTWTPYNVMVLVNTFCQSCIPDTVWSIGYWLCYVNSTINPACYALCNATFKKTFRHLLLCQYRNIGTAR
Sequence of Voltage-gated potassium channel subunit beta-2 (Rattus norvegicus) (P62483 whole entry, looked up): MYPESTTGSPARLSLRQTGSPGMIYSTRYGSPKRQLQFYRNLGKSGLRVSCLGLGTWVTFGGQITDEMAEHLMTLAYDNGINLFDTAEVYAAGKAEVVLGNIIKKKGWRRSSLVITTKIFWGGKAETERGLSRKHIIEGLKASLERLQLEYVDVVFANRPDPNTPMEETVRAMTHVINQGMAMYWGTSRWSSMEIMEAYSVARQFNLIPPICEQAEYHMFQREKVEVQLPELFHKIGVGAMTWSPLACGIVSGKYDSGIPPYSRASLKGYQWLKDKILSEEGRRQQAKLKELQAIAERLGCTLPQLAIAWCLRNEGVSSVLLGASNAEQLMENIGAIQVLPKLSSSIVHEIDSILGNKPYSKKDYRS

SMILES	cell count [1]	inhibition [1]	inhibition of aggregation [2]	nuclei count [2] [%]	inhibition [3]	nuclei count [3] [%]	fluorescence slope [4]	NADPH fluorescence slope [5]	fluorescence slope [6]	inhibition [7]	inhibition [8]
COCCCNC(=O)CCc1nc2cccnc2n1Cc1ccc(OC)cc1	462	4.3% (inactive)	-13.4% (inactive)	124	-16.4% (inactive)	98.8	-0.286 (inactive)	-2.5e-05 (inactive)	0.006 (inactive)	14.4% (inactive)	1.17% (inactive)
CN1C(=O)CSc2ccc(NC(=O)N3CCN(c4ccccn4)CC3)cc21	589	-16.4% (inactive)	-49% (inactive)	76.7	-57.6% (inactive)	112	-0.455 (inactive)	8e-05 (inactive)	0.00601 (inactive)	-6.76% (inactive)	21.6% (inactive)
Cn1c(=O)c(-c2ccccc2)nn2c3ccccc3nc12	704	-35.3% (inactive)	22.1% (inactive)	96.1	-79.5% (inactive)	113	-0.19 (inactive)	4.4e-07 (inactive)	0.00522 (inactive)	13.7% (inactive)	17.5% (inactive)
COc1ccc(OC(C)C(=O)N2CCN(c3ccccn3)CC2)cc1 (stereo not drawn)	395	7.5% (inactive)	3% (inactive)	103	-90.1% (inactive)	115	-0.447 (inactive)	-3.5e-05 (inactive)	0.0048 (inactive)	21.5% (inactive)	18% (inactive)
CCCC(C(=O)NCc1ccco1)N(C(=O)CNS(=O)(=O)c1ccc(Cl)cc1)C1CCCC1 (stereo not drawn)	387	-0.7% (inactive)	-2.5% (inactive)	110	-210% (inactive)	111	-0.522 (inactive)	-1.1e-05 (inactive)	0.00544 (inactive)	24.7% (inactive)	25.7% (inactive)
CC1CCN(C(=O)Cn2c(=O)oc3ccccc32)CC1	322	-0.6% (inactive)	15.4% (inactive)	100	-222% (inactive)	104	-0.57 (inactive)	4.8e-06 (inactive)	0.00554 (inactive)	-14.5% (inactive)	-12.5% (inactive)
COc1cc(C2C(C#N)=C(N)OC3=C2C(=O)CCC3)ccc1OC(=O)N1CCOCC1 (stereo not drawn)	503	-34.2% (inactive)	-16.1% (inactive)	93.7	-20.8% (inactive)	101	-0.37 (inactive)	-7.7e-05 (inactive)	0.00858 (inactive)	8.74% (inactive)	6.55% (inactive)
c1cncc(-c2nnc(-c3ccco3)o2)c1	383	-1.1% (inactive)	-27% (inactive)	116	3.9% (inactive)	95.6	-0.532 (inactive)	-1.2e-05 (inactive)	0.00567 (inactive)	-1.51% (inactive)	-11.7% (inactive)
CS(=O)(=O)Nc1ccc(C(=O)NCc2ccco2)cc1	499	-0.3% (inactive)	16.6% (inactive)	60	11.9% (inactive)	105	-0.571 (inactive)	1.2e-06 (inactive)	0.00586 (inactive)	5.42% (inactive)	16.9% (inactive)
CN(C)c1ccc(CNC2CC(C)(C)NC(C)(C)C2)cc1	334	2.4% (inactive)	-12.5% (inactive)	106	20.8% (inactive)	91.1	-0.584 (inactive)	-4.8e-05 (inactive)	0.00412 (inactive)	-0.582% (inactive)	16.7% (inactive)
CCOC(=O)C1=C(C)NC(SC(C)=O)=NC1c1ccc(OC(C)=O)c(OC)c1 (stereo not drawn)	550	0% (inactive)	50% (active)	64.7	-10.1% (inactive)	101	-0.507 (inactive)	-0.000113 (inactive)	0.0052 (inactive)	1.93% (inactive)	1.43% (inactive)
CCOC(=O)c1[nH]c2ccc(F)cc2c1NC(=O)C(C)N1CCc2cc(OC)c(OC)cc2C1 (stereo not drawn)	436	0.5% (inactive)	15.1% (inactive)	76.9	42.5% (inactive)	96	-0.574 (inactive)	-3.4e-05 (inactive)	0.00265 (inactive)	-0.796% (inactive)	35.3% (inactive)
COC(=O)c1[nH]c(C)c(/C(O)=C2\C(=O)C(=O)N(CCN(C)C)C2c2ccccc2OC)c1C (stereo not drawn)	472	-8% (inactive)	10.7% (inactive)	106	-33.4% (inactive)	103	-0.326 (inactive)	-1.8e-05 (inactive)	0.00598 (inactive)	-8.53% (inactive)	2.66% (inactive)
COCc1cc(C)c2c(N)c(C#N)sc2n1	549	2.2% (inactive)	-26% (inactive)	60.8	22.2% (inactive)	108	-0.324 (inactive)	2.3e-06 (inactive)	0.00504 (inactive)	-19.7% (inactive)	-33.5% (inactive)
Cc1ccc(S(=O)(=O)NCCCNC(=O)N2CCOCC2)cc1	769	-4.3% (inactive)	1.3% (inactive)	104	-103% (inactive)	129	-0.461 (inactive)	-4.9e-05 (inactive)	0.00502 (inactive)	17.8% (inactive)	16.7% (inactive)
c1ccc2c(c1)Cn1c-2nc2ccccc21	700	-28.4% (inactive)	5.7% (inactive)	80.7	-26.5% (inactive)	114	-0.349 (inactive)	-6.3e-05 (inactive)	0.00562 (inactive)	-36.1% (inactive)	-131% (inactive)
Cc1sc2ncnc(OCC(=O)N3CCN(S(=O)(=O)c4ccc(Cl)cc4)CC3)c2c1C	682	-9.4% (inactive)	-30.8% (inactive)	122	-50.8% (inactive)	124	-0.612 (inactive)	-4.9e-06 (inactive)	0.00511 (inactive)	-76.1% (inactive)	98.9% (active)
CCC(NS(=O)(=O)c1ccc(C)cc1)C(=O)N1CCC2(O)CCCCC2C1 (stereo not drawn)	379	-3.1% (inactive)	-10.7% (inactive)	106	-121% (inactive)	215	-0.429 (inactive)	0.000113 (inactive)	0.00572 (inactive)	0.0772% (inactive)	14.3% (inactive)
CN(c1cccc(NS(=O)(=O)c2cccs2)c1)S(C)(=O)=O	427	2.4% (inactive)	-15.2% (inactive)	110	-5% (inactive)	109	-0.446 (inactive)	-2.2e-06 (inactive)	0.00491 (inactive)	21.9% (inactive)	15.4% (inactive)
O=c1oc(-c2ccco2)nc2ccccc12	460	1% (inactive)	2.1% (inactive)	92.5	-332% (inactive)	132	-0.559 (inactive)	-4.2e-05 (inactive)	0.00609 (inactive)	13.9% (inactive)	15.3% (inactive)
Cc1occc1C(=O)Nc1ccccc1NC(=O)c1ccoc1C	425	-11.5% (inactive)	29.8% (inactive)	87.4	40.5% (inactive)	90.2	-0.543 (inactive)	-3.1e-05 (inactive)	0.00485 (inactive)	12.7% (inactive)	24.7% (inactive)
COCCn1c(SCC(=O)Nc2nnc(C)s2)nnc1-c1c[nH]c2ccccc12	518	7.1% (inactive)	-15.6% (inactive)	114	-37.4% (inactive)	113	-0.505 (inactive)	-0.00026 (inactive)	0.00466 (inactive)	5.93% (inactive)	14.2% (inactive)
CCC(C)NC(=O)CSC1=Nc2ccccc2C2=NC(CC(=O)NCc3ccccc3)C(=O)N12 (stereo not drawn)	651	-7.5% (inactive)	-9% (inactive)	55.7	-58.9% (inactive)	89.6	-0.461 (inactive)	-1.4e-05 (inactive)	0.00538 (inactive)	10.6% (inactive)	26.5% (inactive)
O=C(O)Cn1cc2c(n1)CCCC2	638	0.2% (inactive)	-7.3% (inactive)	104	13.9% (inactive)	114	-0.395 (inactive)	6.4e-05 (inactive)	0.00644 (inactive)	9.43% (inactive)	8.73% (inactive)
CCOC(=O)N1CCC(NC(=O)C2CCCN2C(=O)OCc2ccccc2)CC1 (stereo not drawn)	861	-0.5% (inactive)	-11.6% (inactive)	120	-19.6% (inactive)	110	-0.561 (inactive)	-1.3e-05 (inactive)	0.00566 (inactive)	-11.6% (inactive)	-1.88% (inactive)
COc1ccccc1C(O)P(=O)(OC(C)C)c1ccc(N(C)C)cc1 (stereo not drawn)	665	-3.9% (inactive)	6.1% (inactive)	122	0% (inactive)	106	-0.553 (inactive)	2.2e-06 (inactive)	0.00553 (inactive)	7.42% (inactive)	11% (inactive)
CCc1nc2c(cnn2-c2ccc(Cl)cc2)c(=O)n1-c1ccc2c(c1)OCCO2	706	-7.7% (inactive)	-5.1% (inactive)	120	-49.7% (inactive)	122	-0.543 (inactive)	-1.7e-05 (inactive)	0.00631 (inactive)	3.09% (inactive)	-2.86% (inactive)
c1ccc2c3nnc4n(c-3nc2c1)CCCS4	472	4.1% (inactive)	0.4% (inactive)	101	17.9% (inactive)	112	-0.444 (inactive)	-2.5e-05 (inactive)	0.00387 (inactive)	-12.6% (inactive)	-19.6% (inactive)
